How the values were obtained:
[1] = target: Sodium-dependent serotonin transporter (Rattus norvegicus, UniProt P31652); test: Selectivity for the Serotonin transporter using [3H]paroxetine binding assay
Summary of the method: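 Serotonin transporter binding used 1.5 mg hindbrain from male Sprague–Dawley rats with 0.2 nM [3H]paroxetine. Buffer was 50 mM Tris, 120 mM NaCl, 0.5 mM KCl, pH 7.4. Incubated 90 min at room temperature. Nonspecific binding defined with 1 μM citalopram. Ice-cold washes through PEI-soaked GF/B filters.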

[2] = target: Norepinephrine transporter (Rattus norvegicus, UniProt Q9WTR4); test: Selectivity for the norepinephrine transporter using [3H]nisoxetine binding assay
Chain of Norepinephrine transporter (Q9WTR4 whole entry): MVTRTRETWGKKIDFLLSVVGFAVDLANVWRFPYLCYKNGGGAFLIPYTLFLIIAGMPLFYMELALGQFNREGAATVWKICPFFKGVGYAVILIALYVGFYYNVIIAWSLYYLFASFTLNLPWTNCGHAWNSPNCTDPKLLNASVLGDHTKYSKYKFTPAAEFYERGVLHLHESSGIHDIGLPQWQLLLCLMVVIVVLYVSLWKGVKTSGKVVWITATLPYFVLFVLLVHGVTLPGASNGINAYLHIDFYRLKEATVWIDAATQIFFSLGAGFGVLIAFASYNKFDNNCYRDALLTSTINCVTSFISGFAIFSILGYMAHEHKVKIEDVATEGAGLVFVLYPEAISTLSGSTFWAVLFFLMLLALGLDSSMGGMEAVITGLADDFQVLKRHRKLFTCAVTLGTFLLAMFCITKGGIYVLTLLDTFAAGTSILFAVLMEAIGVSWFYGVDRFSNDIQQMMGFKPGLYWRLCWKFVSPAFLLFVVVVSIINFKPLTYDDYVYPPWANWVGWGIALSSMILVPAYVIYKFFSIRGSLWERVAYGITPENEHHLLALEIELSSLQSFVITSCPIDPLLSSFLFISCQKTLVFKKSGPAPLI
Summary of the method: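 Norepinephrine transporter binding used 8 mg frontal cortex from male Sprague–Dawley rats with 0.5 nM [3H]nisoxetine. Incubated 60 min. Nonspecific binding defined with 1 μM desipramine. Ice-cold washes through PEI-soaked GF/B filters.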

[3] = target: T1, Sodium-dependent dopamine transporter (Rattus norvegicus, UniProt P23977); test: Inhibitory potency against dopamine (DA) transporter using [3H]WIN-35428 (WIN-) binding assay.
T1 sequence (P23977 whole entry): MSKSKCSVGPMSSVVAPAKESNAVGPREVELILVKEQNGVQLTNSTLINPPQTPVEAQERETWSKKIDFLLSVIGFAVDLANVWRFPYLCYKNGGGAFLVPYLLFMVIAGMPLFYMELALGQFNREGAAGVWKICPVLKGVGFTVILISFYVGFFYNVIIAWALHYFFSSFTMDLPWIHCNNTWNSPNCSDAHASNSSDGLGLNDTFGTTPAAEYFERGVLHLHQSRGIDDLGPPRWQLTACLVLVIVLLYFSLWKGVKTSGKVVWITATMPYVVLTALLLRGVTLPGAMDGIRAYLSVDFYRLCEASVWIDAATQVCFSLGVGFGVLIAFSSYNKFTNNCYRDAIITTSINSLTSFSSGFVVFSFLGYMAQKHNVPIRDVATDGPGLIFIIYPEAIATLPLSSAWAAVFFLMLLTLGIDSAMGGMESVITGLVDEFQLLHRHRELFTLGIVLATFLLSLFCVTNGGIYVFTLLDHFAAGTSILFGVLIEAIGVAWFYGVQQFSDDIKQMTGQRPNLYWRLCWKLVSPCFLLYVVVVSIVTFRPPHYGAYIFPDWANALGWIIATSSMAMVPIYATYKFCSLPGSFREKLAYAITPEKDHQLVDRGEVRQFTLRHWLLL

[4] = target: T1, Sodium-dependent dopamine transporter; test: Inhibitory potency against [3H]DA uptake […]
Summary of the method: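 Rat striatal S1 fraction (CO2-anesthetized rats) diluted in Krebs-phosphate buffer (pH 7.4, O2/CO2-equilibrated, with pargyline and ascorbate). Preincubated with drug 10 min at 37 °C, then [3H]DA for 2.0 min. Nonspecific uptake measured at 0 °C. Stopped with chilled buffer and GF/C filtration, then scintillation counting. IC50 from usually five concentrations, each in duplicate.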

[5] = target: Monoamine transporters; serotonin & dopamine (Rattus norvegicus) (UniProt P31652+P23977); test: Ratio of IC50 of 5-HT (serotonin transporter) to IC50 of DA (dopamine transporter); type: protein assay
Chain of Monoamine transporters; serotonin & dopamine (Rattus norvegicus) (P23977 whole entry, looked up): as the sequence (P23977 whole entry) above
Chain of Monoamine transporters; serotonin & dopamine (Rattus norvegicus) (P31652 whole entry, looked up): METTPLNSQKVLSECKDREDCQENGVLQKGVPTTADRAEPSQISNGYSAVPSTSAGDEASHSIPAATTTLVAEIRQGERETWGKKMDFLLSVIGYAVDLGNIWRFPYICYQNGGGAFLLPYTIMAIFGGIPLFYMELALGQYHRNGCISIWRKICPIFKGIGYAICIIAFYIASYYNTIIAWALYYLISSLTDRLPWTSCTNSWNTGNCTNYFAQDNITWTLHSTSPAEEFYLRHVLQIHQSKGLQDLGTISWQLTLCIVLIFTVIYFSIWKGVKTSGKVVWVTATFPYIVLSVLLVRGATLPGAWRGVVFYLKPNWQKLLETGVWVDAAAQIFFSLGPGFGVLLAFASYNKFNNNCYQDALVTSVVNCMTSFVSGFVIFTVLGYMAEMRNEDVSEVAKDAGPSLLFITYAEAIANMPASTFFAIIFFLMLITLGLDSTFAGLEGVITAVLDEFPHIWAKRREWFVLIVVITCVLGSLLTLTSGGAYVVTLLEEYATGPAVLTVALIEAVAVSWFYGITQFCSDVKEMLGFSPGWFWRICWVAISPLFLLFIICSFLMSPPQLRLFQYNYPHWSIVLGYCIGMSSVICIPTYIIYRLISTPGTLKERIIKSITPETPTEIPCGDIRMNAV

[6] = target: Monoamine transporters; Norepininephrine & dopamine (Rattus norvegicus) (UniProt P23977+Q9WTR4); test: Ratio of IC50 of NE (norepinephrine transporter) to IC50 of DA (dopamine transporter); type: protein assay

Chain of Sodium-dependent serotonin transporter (P31652 whole entry): as the sequence (P31652 whole entry, looked up) above

| SMILES | IC50 [1] | IC50 [2] | IC50 [3] | IC50 [4] | Ratio [5] | Ratio [6] |
| --- | --- | --- | --- | --- | --- | --- |
| CN(C)CC1C2CCC(CC2)C1c1ccc(Cl)c(Cl)c1 (stereo not drawn) | 0.261 µM | 0.096 µM |  |  |  |  |
| CN(C)C1C2CCC(CC2=O)C1c1ccccc1 (stereo in doubt; 6) [listing 1 of 2 here] | 31.4 µM | 4.12 µM | 4.01 µM | 9.14 µM |  |  |
| CN(C)C1C2CCC(CC2=O)C1c1ccccc1 (stereo in doubt; 6) [listing 2 of 2 here] |  |  |  |  | 7.8 | 1 |
| CN(C)C1C2CCC(CC2O)C1c1ccccc1 (stereo in doubt; 7) [listing 1 of 2 here] | 8.38 µM | 1.51 µM | 1.77 µM | 4.45 µM |  |  |
| CN(C)C1C2CCC(CC2O)C1c1ccccc1 (stereo in doubt; 7) [listing 2 of 2 here] |  |  |  |  | 4.7 | 0.85 |
| CN(C)C1C2CCC(CC2O)C1c1ccccc1 (stereo in doubt; 8) [listing 1 of 2 here] | 21.8 µM | 7.23 µM | 2.04 µM | 2.81 µM |  |  |
| CN(C)C1C2CCC(CC2O)C1c1ccccc1 (stereo in doubt; 8) [listing 2 of 2 here] |  |  |  |  | 11 | 3.5 |
| CC(=O)OC1CC2CCC1C(N(C)C)C2c1ccccc1 (stereo in doubt; 9) [listing 1 of 2 here] | 2.45 µM | 0.535 µM | 5.33 µM | 4.93 µM |  |  |
| CC(=O)OC1CC2CCC1C(N(C)C)C2c1ccccc1 (stereo in doubt; 9) [listing 2 of 2 here] |  |  |  |  | 0.46 | 0.1 |
| CC(=O)OC1CC2CCC1C(N(C)C)C2c1ccccc1 (stereo in doubt; 10) [listing 1 of 2 here] | 176 µM | 55.4 µM | 12.2 µM | 25.8 µM |  |  |
| CC(=O)OC1CC2CCC1C(N(C)C)C2c1ccccc1 (stereo in doubt; 10) [listing 2 of 2 here] |  |  |  |  | 14 | 4.5 |
| CN(C)C1C2CCC(CC2OC(=O)c2ccccc2)C1c1ccccc1 (stereo in doubt; 11) [listing 1 of 2 here] | 0.053 µM | 0.225 µM | 0.358 µM | 0.372 µM |  |  |
| CN(C)C1C2CCC(CC2OC(=O)c2ccccc2)C1c1ccccc1 (stereo in doubt; 11) [listing 2 of 2 here] |  |  |  |  | 0.15 | 0.65 |
| CN(C)C1C2CCC(CC2OC(=O)c2ccccc2)C1c1ccccc1 (stereo in doubt; 12) [listing 1 of 2 here] | 11.1 µM | 1.47 µM | 0.27 µM | 0.687 µM |  |  |
| CN(C)C1C2CCC(CC2OC(=O)c2ccccc2)C1c1ccccc1 (stereo in doubt; 12) [listing 2 of 2 here] |  |  |  |  | 41 | 5.4 |
| CN(C)C1C2CCC(CC2=O)C1c1ccccc1 (stereo in doubt; 13) [listing 1 of 2 here] | 61.2 µM | 10.6 µM | 10.3 µM | 24.7 µM |  |  |
| CN(C)C1C2CCC(CC2=O)C1c1ccccc1 (stereo in doubt; 13) [listing 2 of 2 here] |  |  |  |  | 5.9 | 1 |
| CN(C)C1C2CCC(CC2O)C1c1ccccc1 (stereo in doubt; 14) [listing 1 of 2 here] | 12.3 µM | 7.73 µM | 7.04 µM | 10.9 µM |  |  |
| CN(C)C1C2CCC(CC2O)C1c1ccccc1 (stereo in doubt; 14) [listing 2 of 2 here] |  |  |  |  | 1.7 | 1.1 |
| CN(C)C1C2CCC(CC2O)C1c1ccccc1 (stereo in doubt; 15) [listing 1 of 2 here] | > 100 µM | 34.4 µM | 9.92 µM | 23 µM |  |  |
| CN(C)C1C2CCC(CC2O)C1c1ccccc1 (stereo in doubt; 15) [listing 2 of 2 here] |  |  |  |  | > 10 | 3.5 |
| CC(=O)OC1CC2CCC1C(N(C)C)C2c1ccccc1 (stereo in doubt; 16) [listing 1 of 2 here] | 4.77 µM | 10.4 µM | 13.6 µM | 16.3 µM |  |  |
| CC(=O)OC1CC2CCC1C(N(C)C)C2c1ccccc1 (stereo in doubt; 16) [listing 2 of 2 here] |  |  |  |  | 0.35 | 0.76 |
| CC(=O)OC1CC2CCC1C(N(C)C)C2c1ccccc1 (stereo in doubt; 17) [listing 1 of 2 here] | 22.8 µM | 46.8 µM | 45.6 µM | 75 µM |  |  |
| CC(=O)OC1CC2CCC1C(N(C)C)C2c1ccccc1 (stereo in doubt; 17) [listing 2 of 2 here] |  |  |  |  | 0.5 | 1 |
| CN(C)C1C2CCC(CC2OC(=O)c2ccccc2)C1c1ccccc1 (stereo in doubt; 18) [listing 1 of 2 here] | 0.76 µM | 7.38 µM | 2.2 µM | 4.84 µM |  |  |
| CN(C)C1C2CCC(CC2OC(=O)c2ccccc2)C1c1ccccc1 (stereo in doubt; 18) [listing 2 of 2 here] |  |  |  |  | 0.35 | 3.4 |
| CN(C)C1C2CCC(CC2OC(=O)c2ccccc2)C1c1ccccc1 (stereo in doubt; 19) [listing 1 of 2 here] | 1.88 µM | 4.19 µM | 2.27 µM | 8.24 µM |  |  |
| CN(C)C1C2CCC(CC2OC(=O)c2ccccc2)C1c1ccccc1 (stereo in doubt; 19) [listing 2 of 2 here] |  |  |  |  | 0.83 | 1.8 |
| COC(=O)[C@H](c1ccccc1)[C@H]1CCCCN1 [DEXMETHYLPHENIDATE] | 224 µM | 0.989 µM |  |  |  |  |

From ChEMBL document CHEMBL1132481 (J Med Chem, 1999)
